{"source": "ChEMBL document CHEMBL3259739", "about": "“Synthesis and structure-activity relationship of trisubstituted thiazoles as Cdc7 kinase inhibitors” (Eur J Med Chem, 2014)"}
{"biological_target": "T1, Serine/threonine-protein kinase TAO2 (Homo sapiens) (UniProt Q9UL54)", "T1 sequence (whole entry)": "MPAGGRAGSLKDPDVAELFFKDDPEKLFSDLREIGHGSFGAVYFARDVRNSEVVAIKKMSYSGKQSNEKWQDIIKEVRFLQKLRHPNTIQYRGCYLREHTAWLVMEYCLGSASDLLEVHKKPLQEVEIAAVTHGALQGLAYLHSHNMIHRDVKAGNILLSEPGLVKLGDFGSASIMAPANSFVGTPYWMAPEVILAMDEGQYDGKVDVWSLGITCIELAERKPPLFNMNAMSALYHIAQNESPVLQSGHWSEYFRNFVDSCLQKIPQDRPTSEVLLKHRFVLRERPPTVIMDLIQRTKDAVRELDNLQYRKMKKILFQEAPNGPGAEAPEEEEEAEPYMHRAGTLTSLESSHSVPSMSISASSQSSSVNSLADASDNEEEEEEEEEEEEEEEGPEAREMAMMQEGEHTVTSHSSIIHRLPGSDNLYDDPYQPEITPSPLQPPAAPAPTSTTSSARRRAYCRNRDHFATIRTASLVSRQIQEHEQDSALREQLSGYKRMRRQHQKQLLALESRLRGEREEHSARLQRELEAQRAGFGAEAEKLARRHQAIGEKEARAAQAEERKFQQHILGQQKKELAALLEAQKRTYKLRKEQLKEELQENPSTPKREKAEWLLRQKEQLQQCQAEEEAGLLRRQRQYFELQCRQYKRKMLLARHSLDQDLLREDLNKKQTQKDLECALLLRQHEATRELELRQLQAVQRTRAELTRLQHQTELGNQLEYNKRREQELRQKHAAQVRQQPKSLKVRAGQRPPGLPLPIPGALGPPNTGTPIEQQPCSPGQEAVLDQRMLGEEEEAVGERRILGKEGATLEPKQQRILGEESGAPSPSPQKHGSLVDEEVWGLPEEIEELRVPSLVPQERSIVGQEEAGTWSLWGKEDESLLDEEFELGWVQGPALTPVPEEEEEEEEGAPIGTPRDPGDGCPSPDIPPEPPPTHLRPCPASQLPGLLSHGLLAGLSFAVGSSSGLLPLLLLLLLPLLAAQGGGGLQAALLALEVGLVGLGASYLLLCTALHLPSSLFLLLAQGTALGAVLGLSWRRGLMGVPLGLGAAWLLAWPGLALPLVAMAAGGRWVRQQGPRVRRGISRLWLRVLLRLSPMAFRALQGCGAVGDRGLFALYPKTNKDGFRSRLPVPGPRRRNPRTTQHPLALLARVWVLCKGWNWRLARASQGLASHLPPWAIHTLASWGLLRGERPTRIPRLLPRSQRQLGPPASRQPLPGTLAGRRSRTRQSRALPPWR", "assay": "Inhibition of TAOK2 (unknown origin) at 1 uM relative to control", "conditions": "values are per cent of control", "in_short": "(§1)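 KinomeSCAN competitive binding panel of 100 kinases; compounds tested at 1 µM in duplicate; read-out is percent […] control.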", "units": {"residual binding, % of control": "%"}}
{"molecule": "COc1ccc(-c2nc(-c3ccnc(N)n3)sc2C(N)=O)c(Cl)c1", "residual binding, % of control": 25}
{"molecule": "CCOC(=O)c1sc(-c2ccncc2)nc1O", "residual binding, % of control": 100}
{"molecule": "NC(=O)c1sc(-c2ccnc(N)n2)nc1-c1ccc(Cl)cc1Cl", "residual binding, % of control": 55}
{"biological_target": "5'-AMP-activated protein kinase catalytic subunit alpha-1 (Homo sapiens) (UniProt Q13131)", "sequence (Q13131 whole entry, looked up)": "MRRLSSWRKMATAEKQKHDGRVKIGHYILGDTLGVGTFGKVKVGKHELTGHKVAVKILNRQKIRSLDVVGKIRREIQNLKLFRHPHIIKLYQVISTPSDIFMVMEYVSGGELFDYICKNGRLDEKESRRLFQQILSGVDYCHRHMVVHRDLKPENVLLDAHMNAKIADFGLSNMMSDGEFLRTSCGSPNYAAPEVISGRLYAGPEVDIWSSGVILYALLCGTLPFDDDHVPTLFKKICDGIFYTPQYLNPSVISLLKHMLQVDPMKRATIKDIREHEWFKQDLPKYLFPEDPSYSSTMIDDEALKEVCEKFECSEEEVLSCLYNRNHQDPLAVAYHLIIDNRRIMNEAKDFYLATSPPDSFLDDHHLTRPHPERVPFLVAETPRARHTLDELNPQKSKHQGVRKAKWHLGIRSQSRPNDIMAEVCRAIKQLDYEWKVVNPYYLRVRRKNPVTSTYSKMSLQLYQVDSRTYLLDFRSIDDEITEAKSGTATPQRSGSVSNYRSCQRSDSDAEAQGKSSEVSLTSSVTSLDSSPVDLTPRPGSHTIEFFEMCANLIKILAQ", "assay": "Inhibition of AMPKalpha1 (unknown origin) at 1 uM relative to control; values are per cent of control", "conditions": "not given", "units": {"residual activity": "%"}}
{"molecule": "COc1ccc(-c2nc(-c3ccnc(N)n3)sc2C(N)=O)c(Cl)c1", "residual activity": 76}
{"molecule": "CCOC(=O)c1sc(-c2ccncc2)nc1O", "residual activity": 68}
{"molecule": "NC(=O)c1sc(-c2ccnc(N)n2)nc1-c1ccc(Cl)cc1Cl", "residual activity": 100}
{"biological_target": "Dual specificity protein kinase CLK1 (Homo sapiens) (UniProt P49759)", "sequence (P49759 whole entry, looked up)": "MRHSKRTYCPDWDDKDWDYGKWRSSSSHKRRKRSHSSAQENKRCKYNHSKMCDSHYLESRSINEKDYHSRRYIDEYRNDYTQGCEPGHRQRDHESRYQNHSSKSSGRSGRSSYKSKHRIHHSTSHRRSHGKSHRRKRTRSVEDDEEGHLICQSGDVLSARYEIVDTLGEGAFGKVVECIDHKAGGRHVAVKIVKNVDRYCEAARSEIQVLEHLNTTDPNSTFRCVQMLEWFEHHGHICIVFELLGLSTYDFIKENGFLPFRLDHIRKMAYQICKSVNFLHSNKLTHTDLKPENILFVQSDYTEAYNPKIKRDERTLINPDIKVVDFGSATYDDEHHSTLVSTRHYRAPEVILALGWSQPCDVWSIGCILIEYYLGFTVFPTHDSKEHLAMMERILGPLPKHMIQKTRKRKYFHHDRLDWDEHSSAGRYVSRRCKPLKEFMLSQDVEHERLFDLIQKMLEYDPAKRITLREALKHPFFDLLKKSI", "assay": "Inhibition of CLK1 (unknown origin) at 1 uM relative to control; values are per cent of control", "conditions": "not given", "units": {"residual activity": "%"}}
{"molecule": "COc1ccc(-c2nc(-c3ccnc(N)n3)sc2C(N)=O)c(Cl)c1", "residual activity": 2.3}
{"molecule": "CCOC(=O)c1sc(-c2ccncc2)nc1O", "residual activity": 90}
{"molecule": "NC(=O)c1sc(-c2ccnc(N)n2)nc1-c1ccc(Cl)cc1Cl", "residual activity": 1.3}
{"biological_target": "Epithelial discoidin domain-containing receptor 1 (Homo sapiens) (UniProt Q08345)", "sequence (Q08345 whole entry, the tested form may be a part)": "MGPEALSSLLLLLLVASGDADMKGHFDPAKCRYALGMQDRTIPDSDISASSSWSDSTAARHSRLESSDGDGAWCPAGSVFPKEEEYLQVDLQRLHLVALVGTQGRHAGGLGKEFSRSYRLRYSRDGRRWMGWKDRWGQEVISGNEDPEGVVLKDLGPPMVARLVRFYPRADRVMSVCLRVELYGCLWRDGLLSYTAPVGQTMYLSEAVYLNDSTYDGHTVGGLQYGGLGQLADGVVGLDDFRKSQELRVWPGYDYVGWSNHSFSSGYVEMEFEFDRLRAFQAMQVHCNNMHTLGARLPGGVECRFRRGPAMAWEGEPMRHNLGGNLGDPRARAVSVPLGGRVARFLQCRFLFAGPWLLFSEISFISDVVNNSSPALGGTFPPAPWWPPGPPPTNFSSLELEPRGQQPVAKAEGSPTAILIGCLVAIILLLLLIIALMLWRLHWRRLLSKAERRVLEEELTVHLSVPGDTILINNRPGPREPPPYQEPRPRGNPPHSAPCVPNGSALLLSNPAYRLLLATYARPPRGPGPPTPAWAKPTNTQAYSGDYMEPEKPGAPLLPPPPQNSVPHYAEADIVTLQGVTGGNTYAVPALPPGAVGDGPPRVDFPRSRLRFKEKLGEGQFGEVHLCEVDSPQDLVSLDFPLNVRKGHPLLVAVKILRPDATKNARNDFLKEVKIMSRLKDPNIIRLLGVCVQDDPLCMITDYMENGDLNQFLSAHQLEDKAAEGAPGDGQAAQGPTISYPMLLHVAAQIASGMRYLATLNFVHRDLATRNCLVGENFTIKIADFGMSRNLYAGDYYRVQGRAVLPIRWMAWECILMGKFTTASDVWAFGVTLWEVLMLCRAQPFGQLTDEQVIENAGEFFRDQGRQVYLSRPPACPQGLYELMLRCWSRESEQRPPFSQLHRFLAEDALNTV", "assay": "Inhibition of DDR1 (unknown origin) at 1 uM relative to control; values are per cent of control", "conditions": "not given", "units": {"residual activity": "%"}}
{"molecule": "COc1ccc(-c2nc(-c3ccnc(N)n3)sc2C(N)=O)c(Cl)c1", "residual activity": 84}
{"molecule": "CCOC(=O)c1sc(-c2ccncc2)nc1O", "residual activity": 98}
{"molecule": "NC(=O)c1sc(-c2ccnc(N)n2)nc1-c1ccc(Cl)cc1Cl", "residual activity": 80}
{"biological_target": "Angiopoietin-1 receptor (Homo sapiens) (UniProt Q02763)", "sequence (Q02763 whole entry)": "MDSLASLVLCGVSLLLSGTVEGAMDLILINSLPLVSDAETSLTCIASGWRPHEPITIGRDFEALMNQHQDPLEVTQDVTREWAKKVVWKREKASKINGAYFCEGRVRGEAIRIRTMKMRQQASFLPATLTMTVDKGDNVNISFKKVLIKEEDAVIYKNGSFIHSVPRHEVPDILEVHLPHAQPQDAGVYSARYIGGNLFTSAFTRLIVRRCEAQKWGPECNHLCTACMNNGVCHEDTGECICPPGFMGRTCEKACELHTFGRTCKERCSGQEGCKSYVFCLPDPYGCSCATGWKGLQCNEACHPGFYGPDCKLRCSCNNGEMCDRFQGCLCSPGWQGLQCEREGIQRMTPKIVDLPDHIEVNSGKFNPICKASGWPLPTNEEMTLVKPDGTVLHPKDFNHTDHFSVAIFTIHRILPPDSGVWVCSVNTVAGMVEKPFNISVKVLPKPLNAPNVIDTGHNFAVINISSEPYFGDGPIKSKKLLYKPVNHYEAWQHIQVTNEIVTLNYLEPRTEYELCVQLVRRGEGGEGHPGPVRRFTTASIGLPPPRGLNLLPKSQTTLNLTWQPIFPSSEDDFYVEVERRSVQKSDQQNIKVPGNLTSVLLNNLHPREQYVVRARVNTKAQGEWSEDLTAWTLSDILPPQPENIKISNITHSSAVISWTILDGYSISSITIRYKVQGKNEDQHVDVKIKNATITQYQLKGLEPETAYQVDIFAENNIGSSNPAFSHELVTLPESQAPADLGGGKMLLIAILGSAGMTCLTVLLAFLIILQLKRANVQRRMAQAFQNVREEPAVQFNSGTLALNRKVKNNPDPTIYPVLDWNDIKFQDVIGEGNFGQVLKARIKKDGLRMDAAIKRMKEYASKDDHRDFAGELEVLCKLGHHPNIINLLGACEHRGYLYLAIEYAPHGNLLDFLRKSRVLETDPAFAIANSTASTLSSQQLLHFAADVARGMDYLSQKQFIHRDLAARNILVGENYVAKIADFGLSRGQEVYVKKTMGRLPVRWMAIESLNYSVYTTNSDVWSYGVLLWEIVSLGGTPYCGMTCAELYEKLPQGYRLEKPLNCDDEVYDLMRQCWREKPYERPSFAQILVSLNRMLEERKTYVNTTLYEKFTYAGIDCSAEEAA", "assay": "Inhibition of TIE2 (unknown origin) at 1 uM relative to control", "conditions": "values are per cent of control", "in_short": "as §1", "units": {"residual binding, % of control": "%"}}
{"molecule": "COc1ccc(-c2nc(-c3ccnc(N)n3)sc2C(N)=O)c(Cl)c1", "residual binding, % of control": 99}
{"molecule": "CCOC(=O)c1sc(-c2ccncc2)nc1O", "residual binding, % of control": 67}
{"molecule": "NC(=O)c1sc(-c2ccnc(N)n2)nc1-c1ccc(Cl)cc1Cl", "residual binding, % of control": 82}
{"biological_target": "Cyclin-dependent kinase 2/cyclin E1 (Homo sapiens, UniProt P24941)", "assay": "Inhibition of CDK2/Cyclin-E (unknown origin) using maltose binding protein as substrate by HTRF assay", "assay_type": "protein-complex assay", "conditions": "not given", "units": {"IC50": "µM"}}
{"molecule": "COc1ccc(-c2nc(-c3ccnc(N)n3)sc2C(N)=O)c(Cl)c1", "IC50": 10.6}
{"molecule": "CCOC(=O)c1sc(-c2ccncc2)nc1O", "IC50": "> 125"}
{"molecule": "NC(=O)c1sc(-c2ccnc(N)n2)nc1-c1ccc(Cl)cc1Cl", "IC50": 1.82}
{"biological_target": "Tyrosine-protein kinase SYK (Homo sapiens) (UniProt P43405)", "assay": "Inhibition of SYK (unknown origin) at 1 uM relative to control", "conditions": "values are per cent of control", "units": {"residual binding, % of control": "%"}}
{"molecule": "COc1ccc(-c2nc(-c3ccnc(N)n3)sc2C(N)=O)c(Cl)c1", "residual binding, % of control": 56}
{"molecule": "CCOC(=O)c1sc(-c2ccncc2)nc1O", "residual binding, % of control": 97}
{"molecule": "NC(=O)c1sc(-c2ccnc(N)n2)nc1-c1ccc(Cl)cc1Cl", "residual binding, % of control": 72}
{"biological_target": "Serine/threonine-protein kinase OSR1 (Homo sapiens) (UniProt O95747)", "sequence (O95747 2-527 limits assumed)": "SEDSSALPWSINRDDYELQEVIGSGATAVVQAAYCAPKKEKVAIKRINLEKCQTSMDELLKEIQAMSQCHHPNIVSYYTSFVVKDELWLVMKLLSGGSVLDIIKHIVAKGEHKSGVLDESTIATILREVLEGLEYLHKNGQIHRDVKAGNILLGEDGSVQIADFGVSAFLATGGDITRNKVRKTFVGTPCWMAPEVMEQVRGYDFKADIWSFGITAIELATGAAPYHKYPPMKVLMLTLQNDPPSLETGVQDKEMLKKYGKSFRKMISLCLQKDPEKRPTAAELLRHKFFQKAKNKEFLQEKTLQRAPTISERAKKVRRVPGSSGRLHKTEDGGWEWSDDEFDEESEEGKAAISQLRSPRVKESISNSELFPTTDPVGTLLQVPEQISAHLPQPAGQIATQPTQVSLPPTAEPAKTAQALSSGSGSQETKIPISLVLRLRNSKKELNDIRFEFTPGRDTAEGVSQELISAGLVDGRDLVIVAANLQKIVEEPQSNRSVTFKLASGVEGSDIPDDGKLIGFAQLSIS", "assay": "Inhibition of OSR1 (unknown origin) at 1 uM relative to control; values are per cent of control", "conditions": "not given", "units": {"residual activity": "%"}}
{"molecule": "COc1ccc(-c2nc(-c3ccnc(N)n3)sc2C(N)=O)c(Cl)c1", "residual activity": 92}
{"molecule": "CCOC(=O)c1sc(-c2ccncc2)nc1O", "residual activity": 100}
{"molecule": "NC(=O)c1sc(-c2ccnc(N)n2)nc1-c1ccc(Cl)cc1Cl", "residual activity": 82}
{"biological_target": "Serine/threonine-protein kinase PLK1 (Homo sapiens) (UniProt P53350)", "sequence (P53350 whole entry)": "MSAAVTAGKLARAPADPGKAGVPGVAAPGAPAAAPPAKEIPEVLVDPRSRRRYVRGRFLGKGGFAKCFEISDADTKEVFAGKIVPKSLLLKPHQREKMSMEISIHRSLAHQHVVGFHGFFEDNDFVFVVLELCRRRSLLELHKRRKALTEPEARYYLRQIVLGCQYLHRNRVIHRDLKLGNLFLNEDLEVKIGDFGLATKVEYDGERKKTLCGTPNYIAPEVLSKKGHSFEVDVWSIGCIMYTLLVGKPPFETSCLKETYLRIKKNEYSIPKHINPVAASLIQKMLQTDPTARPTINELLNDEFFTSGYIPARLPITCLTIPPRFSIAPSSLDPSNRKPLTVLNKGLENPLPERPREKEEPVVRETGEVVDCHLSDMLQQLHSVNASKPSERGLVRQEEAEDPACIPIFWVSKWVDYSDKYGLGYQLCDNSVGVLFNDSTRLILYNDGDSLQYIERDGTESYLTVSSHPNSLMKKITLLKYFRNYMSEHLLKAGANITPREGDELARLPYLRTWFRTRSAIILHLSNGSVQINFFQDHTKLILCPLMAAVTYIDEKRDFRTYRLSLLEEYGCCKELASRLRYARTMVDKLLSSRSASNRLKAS", "assay": "Inhibition of PLK1 (unknown origin) at 1 uM relative to control", "conditions": "values are per cent of control", "in_short": "as §1", "units": {"residual binding, % of control": "%"}}
{"molecule": "COc1ccc(-c2nc(-c3ccnc(N)n3)sc2C(N)=O)c(Cl)c1", "residual binding, % of control": 88}
{"molecule": "CCOC(=O)c1sc(-c2ccncc2)nc1O", "residual binding, % of control": 100}
{"molecule": "NC(=O)c1sc(-c2ccnc(N)n2)nc1-c1ccc(Cl)cc1Cl", "residual binding, % of control": 100}
{"biological_target": "Cyclin-dependent kinase 4/cyclin D1 (Homo sapiens) (UniProt P11802+P24385)", "assay": "Inhibition of CDK4-cyclinD1 (unknown origin) at 1 uM relative to control; values are per cent of control", "conditions": "not given", "units": {"residual activity": "%"}}
{"molecule": "COc1ccc(-c2nc(-c3ccnc(N)n3)sc2C(N)=O)c(Cl)c1", "residual activity": 98}
{"molecule": "CCOC(=O)c1sc(-c2ccncc2)nc1O", "residual activity": 100}
{"molecule": "NC(=O)c1sc(-c2ccnc(N)n2)nc1-c1ccc(Cl)cc1Cl", "residual activity": 100}
{"biological_target": "T2, Protein kinase C epsilon type (Homo sapiens) (UniProt Q02156)", "T2 sequence (whole entry)": "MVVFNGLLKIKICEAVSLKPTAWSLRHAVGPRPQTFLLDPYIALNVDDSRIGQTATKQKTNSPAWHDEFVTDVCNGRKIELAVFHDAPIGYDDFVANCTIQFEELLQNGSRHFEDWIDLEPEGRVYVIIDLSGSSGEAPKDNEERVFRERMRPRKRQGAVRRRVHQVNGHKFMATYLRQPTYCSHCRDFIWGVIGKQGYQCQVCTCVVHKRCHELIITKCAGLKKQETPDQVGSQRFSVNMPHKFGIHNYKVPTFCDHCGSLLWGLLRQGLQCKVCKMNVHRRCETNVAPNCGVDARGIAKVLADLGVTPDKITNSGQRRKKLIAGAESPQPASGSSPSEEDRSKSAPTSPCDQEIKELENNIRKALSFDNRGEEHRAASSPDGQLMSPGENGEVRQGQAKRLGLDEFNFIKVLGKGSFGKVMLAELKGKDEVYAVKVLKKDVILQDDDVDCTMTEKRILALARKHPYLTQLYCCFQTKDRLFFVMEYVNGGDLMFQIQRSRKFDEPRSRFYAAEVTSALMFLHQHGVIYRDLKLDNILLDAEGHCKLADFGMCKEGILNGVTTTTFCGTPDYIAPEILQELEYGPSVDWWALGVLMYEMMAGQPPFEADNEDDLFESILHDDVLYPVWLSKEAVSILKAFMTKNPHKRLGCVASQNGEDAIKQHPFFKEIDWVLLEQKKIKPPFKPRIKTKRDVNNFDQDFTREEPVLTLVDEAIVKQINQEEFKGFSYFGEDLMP", "assay": "Inhibition of PRKCE (unknown origin) at 1 uM relative to control", "conditions": "values are per cent of control", "in_short": "as §1", "units": {"residual binding, % of control": "%"}}
{"molecule": "COc1ccc(-c2nc(-c3ccnc(N)n3)sc2C(N)=O)c(Cl)c1", "residual binding, % of control": 100}
{"molecule": "CCOC(=O)c1sc(-c2ccncc2)nc1O", "residual binding, % of control": 100}
{"molecule": "NC(=O)c1sc(-c2ccnc(N)n2)nc1-c1ccc(Cl)cc1Cl", "residual binding, % of control": 73}
